Assay results pooled from the literature.
Protocols differ between the studies behind these lines.
BRAF: Serine/threonine-protein kinase B-raf (BRAF, Homo sapiens, UniProt P15056)
ELANE: Neutrophil elastase (ELANE, Homo sapiens, UniProt P08246)
EGFR L858R/T790M: Epidermal growth factor receptor (EGFR, Homo sapiens, UniProt P00533, L858R/T790M)
SMUG1: SMUG1 (Homo sapiens, UniProt Q53HV7)
SMARCA2 bromodomain: SWI/SNF-related matrix-associated actin-dependent regulator of chromatin subfamily A member 2, bromodomain (SMARCA2, Homo sapiens, UniProt P51531)
MTOR: Serine/threonine-protein kinase mTOR (MTOR, Homo sapiens, UniProt P42345)
BACE1: Beta-secretase 1 (BACE1, Homo sapiens, UniProt P56817)
Delta-aminolevulinic acid dehydratase C162A/K59N: Delta-aminolevulinic acid dehydratase (Homo sapiens, UniProt P13716, C162A/K59N)
Ephx2: Bifunctional epoxide hydrolase 2 (Ephx2, Mus musculus, UniProt P34914)

| SMILES | target | effect on | action | technique | pH | notes | IC50 [nM] |
| --- | --- | --- | --- | --- | --- | --- | --- |
| C[C@]1(C(=O)[C@H](CC2CCCCC2)NC(=O)[C@@H]2COCCCCCC(=O)N3CCC[C@H]3C(=O)N2)CO1 | Proteasome Macropain subunit MB1 (PSMB5, Homo sapiens, UniProt P28074) | enzyme activity | inhibitor | fluorescence | – | – | > 10000 |
| Cc1ccc(COc2ccc3c(c2)NC(=C(C#N)C(=O)c2ccc(Cl)cc2Cl)NC3=O)cc1 | Cytoplasmic dynein 2 heavy chain 1 (DYNC2H1, Homo sapiens, UniProt Q8NCM8) | ATPase activity | inhibitor | – | – | – | 11000 |
| CCCc1cc2cc(-n3nc(C)c4c3CC(C)(C)CC4=O)cc(N[C@H]3CC[C@H](O)CC3)c2c(=O)[nH]1 | Endoplasmin (HSP90B1, Canis lupus familiaris, UniProt P41148) | ligand displacement | – | FP | – | – | > 50000 |
| Nc1cccc(-c2cc3c(Oc4cccc(O)c4)ncnc3[nH]2)c1 | BRAF | cell-free assay | inhibitor | – | – | – | 832 |
| CC(=O)N[C@H]1CSSC[C@@H](C(=O)N[C@@H](Cc2c[nH]c3ccccc23)C(N)=O)NC(=O)[C@@H](Cc2ccccc2)NC(=O)[C@H](CCCNC(=N)N)NC1=O | Melanocortin receptor 3 (MC3R, Homo sapiens, UniProt P41968) | ligand displacement | – | radioligand | – | – | 420 |
| Cc1cc(Nc2cc(CN3CCOCC3)c3nc(C)c(Cc4ccc(Cl)cc4F)n3n2)n[nH]1 | Muscle, skeletal receptor tyrosine-protein kinase (MUSK, Homo sapiens, UniProt O15146) | enzyme activity | inhibitor | TR-FRET | – | – | 147 |
| Cc1cccc(C(=O)n2nc(Cl)c(=O)c3ccccc32)c1 | ELANE | enzyme activity | inhibitor | fluorescence | – | – | 970 |
| C=C(Cl)C(=O)Nc1cc(Nc2nc(N3CCOCC3)c3sccc3n2)c(OC)cc1N(C)CCN(C)C | EGFR L858R/T790M | enzyme activity | inhibitor | ELISA | – | – | 63 |
| O=C(Nc1ccc(Cl)cc1)N1CCC(n2c(=O)[nH]c3c(Br)cccc32)CC1 | SMUG1 | enzyme activity | inhibitor | – | – | – | > 100000 |
| COc1ccc2c(c1OCc1ccc(OC(F)(F)F)cc1)C[C@@H](C(=O)O)N(c1nc3ccc(F)cc3o1)C2 | Type-1 angiotensin II receptor (AGTR1, Homo sapiens, UniProt P30556) | ligand displacement | – | – | – | – | > 10000 |
| CC[C@@H](C(=O)Nc1ccc(C(N)=O)c(F)c1)n1cc(OC)c(-c2cc(Cl)ccc2-n2cc(C(F)(F)F)nn2)cc1=O | Tissue-type plasminogen activator (PLAT, Homo sapiens, UniProt P00750) | enzyme activity | inhibitor | – | – | – | > 10000 |
| Cc1cccc(C(=O)n2ncc(=O)c3cc([N+](=O)[O-])ccc32)c1 | ELANE | enzyme activity | inhibitor | fluorescence | – | – | 260 |
| Cc1ncsc1-c1ccc(CNC(=O)[C@@H]2C[C@H](O)CN2C(=O)[C@@H](NC(=O)C2(F)CC2)C(C)(C)C)c(OCCc2ccc(CN3CCN(c4cc(-c5ccccc5O)nnc4N)CC3)cc2)c1 | SMARCA2 bromodomain | ligand displacement | – | TR-FRET | – | – | 1300 |
| Nc1ncc(-c2nc(N3CCOCC3)nc(N3C[C@H]4CC[C@@H](C3)O4)n2)c(C(F)F)n1 | MTOR | ligand displacement | – | TR-FRET | – | – | 42.2 |
| O=C(Nc1ccc(-c2nc(-c3ccc(C(F)(F)F)cc3)no2)cc1)C1CC(=O)N(Cc2cccnc2)C1 (stereo not drawn) | Relaxin-3 receptor 1 (RXFP3, Homo sapiens, UniProt Q9NSD7) | cAMP | antagonist | TR-FRET | – | – | 2170 |
| Cc1ncsc1-c1ccc(CNC(=O)[C@@H]2C[C@H](O)CN2C(=O)[C@@H](NC(=O)C2(F)CC2)C(C)(C)C)c(OCCOc2ccc(CN3CCN(c4cc(-c5ccccc5O)nnc4N)CC3)cc2)c1 | SMARCA2 bromodomain | ligand displacement | – | TR-FRET | – | – | 670 |
| COc1ccc(-c2coc3cc(O)c(CC=C(C)C)c(O)c3c2=O)c(O)c1 | BACE1 | enzyme activity | inhibitor | – | – | – | 42000 |
| CC(C)(C)n1nc(-c2ccc3nc(OC4CC4)ccc3c2)c(C(N)=O)c1N | BRAF | cell-free assay | – | – | – | – | > 10000 |

| SMILES | target | effect on | action | technique | pH | notes | IC50 [nM] |
| --- | --- | --- | --- | --- | --- | --- | --- |
| O=C(Nc1ccc(Cl)c(Cl)c1)N1CCC(n2c(=O)[nH]c3c(Br)cccc32)CC1 | SMUG1 | enzyme activity | inhibitor | – | – | – | > 100000 |
| O=C(O)C1=CC(=C(c2ccc(O)c(C(=O)O)c2)c2ccc(O)c(C(=O)O)c2)C=CC1=O | DNA polymerase iota (Homo sapiens, UniProt Q9UNA4) | enzyme activity | inhibitor | – | – | – | 99 |
| CC(C)=CCCC(C)=CCc1c(O)cc(O)c2c(=O)c(-c3ccc(O)cc3O)coc12 | BACE1 | enzyme activity | inhibitor | – | – | – | 45000 |
| Nc1ncc2c(n1)-c1c([nH]c3ccc(-c4ccc(F)cc4)cc13)CCC2 | Non-receptor tyrosine-protein kinase TYK2, JH2 (TYK2, Homo sapiens, UniProt P29597) | target engagement in cells | – | BRET | – | – | > 10000 |
| O=C(O)Cc1ccccc1Nc1c(Cl)cccc1Cl | Delta-aminolevulinic acid dehydratase C162A/K59N | enzyme activity | inhibitor | absorbance | pH 8 | with preincubation | 9000 |
| C=CC(=O)Nc1cc(Nc2nccc(-c3cn(C4CC4)c4ccccc34)n2)c(OC)cc1N(C)CCN(C)C | Epidermal growth factor receptor (EGFR, Homo sapiens, UniProt P00533, D761Y) | enzyme activity | inhibitor | TR-FRET | – | – | 0.84 |
| CC(C)C[C@H](NC(=O)[C@H](Cc1ccccc1)NC(=O)[C@@H](N)Cc1ccc(O)cc1)C(=O)N[C@@H](Cc1ccccc1)C(=O)N[C@@H](CCCNC(=N)N)C(=O)N1CCC[C@H]1C(=O)N[C@@H](CCCNC(=N)N)C(=O)N[C@@H](CC(N)=O)C(N)=O | Neuromedin-U receptor 2 (Mus musculus, UniProt Q8BZ39) | ligand displacement | – | radioligand | – | cell membranes | 0.09 |
| CC(C)c1cc(NC(=O)Nc2ccc(F)c(F)c2)n(-c2ccccc2)n1 | Kir3.1/Kir3.2 (Homo sapiens, UniProt P48051+P48549) | ion flux | inhibitor | – | – | – | 2500 |
| O=C(O)c1cccnc1Nc1cccc(C(F)(F)F)c1 | Delta-aminolevulinic acid dehydratase C162A/K59N | enzyme activity | inhibitor | absorbance | pH 8 | with preincubation | 13000 |
| O=C(Nc1ccn(Cc2ccc(O)cc2C(F)(F)F)n1)c1c(F)cccc1F | Short transient receptor potential channel 6 (TRPC6, Homo sapiens, UniProt Q9Y210) | ion current | inhibitor | – | – | – | > 10000 |
| COc1ccc2c(Oc3ccc4c(C(=O)Nc5ccccc5N)cccc4c3)ccnc2c1 | BRAF | enzyme activity | inhibitor | – | – | – | > 500 |
| CNc1nc(C)nc(N[C@H]2CCC[C@@H](C(=O)NCc3ccc(C#N)cc3C(F)(F)F)C2)n1 | Ephx2 | enzyme activity | inhibitor | – | – | – | 4 |
| CN1CCN(c2ccc(Nc3ncc4cc(C#N)c(=O)n(C5CCCC5)c4n3)cc2)CC1 | Proto-oncogene tyrosine-protein kinase ROS (ROS1, Homo sapiens, UniProt P08922) | enzyme activity | inhibitor | – | – | – | 2250 |
| C[C@@H]1COCCN1c1nc(-c2cnc(N)nc2C(F)F)nc(N2CCOCC2)n1 | MTOR | ligand displacement | – | TR-FRET | – | – | 32.4 |
| Cc1cccc(C(=O)Oc2c(Cl)nnc3ccccc23)c1 | ELANE | enzyme activity | inhibitor | fluorescence | – | – | 4800 |
| O=C(N/N=C/c1cccn1CCN1CCOCC1)Nc1cc2c(Nc3ccc(F)c(Cl)c3)ncnc2cc1O[C@H]1CCOC1 | EGFR L858R/T790M | enzyme activity | inhibitor | – | – | – | 16.7 |
| Cc1c(Cl)cccc1Nc1ccccc1C(=O)O | Delta-aminolevulinic acid dehydratase C162A/K59N | enzyme activity | inhibitor | absorbance | pH 8 | with preincubation | 2100 |
| CCC(C)(O)C(=O)N1CCC(NC(=O)Nc2ccc(OC(F)(F)F)c(F)c2)CC1 (stereo not drawn) | Ephx2 | enzyme activity | inhibitor | – | – | – | 13 |
